In ChEMBL document CHEMBL1150151, “Dictyoquinazols A, B, and C, new neuroprotective compounds from the mushroom Dictyophora indusiata” (J Nat Prod, 2002):
The source made the active and inactive calls. The rule behind the calls is not given here.

Assays:
Cortical neurone [1] = assay: Neuroprotective activity against AMPA-induced neurotoxicity in ICR mouse cortical neurons preincubated for 1 hr before AMPA challenge measured after 24 hrs by MTT assay; type: functional
Summary of the method: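 Primary cortical cultures from gestation day 15 ICR mouse embryos, grown 12 days in B27-supplemented neurobasal medium, switched to neurobasal without supplement. Compound in methanol (0.1% final), added 1 h before 80 μM AMPA, then 24 h. Viability read by MTT (1 mg/mL, 1 h, 37 °C; DMSO-dissolved formazan at 540 nm), expressed relative to control and excitotoxin-alone wells.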

[2] = Neuroprotective activity against glutamate-induced neurotoxicity in primary cultured mouse cortical neurons preincubated for 1 hr before glutamate challenge measured after 24 hrs by MTT assay
[3] = Inhibition of monoamine oxidase at 60 to 100 uM
Cortical neurone [4] = assay: Neuroprotective activity against NMDA-induced neurotoxicity in ICR mouse cortical neurons preincubated for 1 hr before NMDA challenge measured after 24 hrs by MTT assay; type: functional
Summary of the method: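 12-day ICR mouse (E15) cortical cultures in neurobasal medium without supplement. Pretreatment with compound (methanol vehicle, 0.1% final) for 1 h, then 40 μM NMDA for 24 h. Compound range 10 to 30 μM. Survival by MTT reduction, formazan in DMSO read at 540 nm, normalised as (toxin+compound − toxin)/(control − toxin) × 100.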

[5] = tested on: Radical scavenging activity; assay: Antioxidant activity assessed as superoxide and DPPH radical scavenging activity; type: functional
Cortical neurone [6] = assay: Neuroprotective activity against glutamate-induced neurotoxicity in ICR mouse cortical neurons at 5 to 10 uM preincubated for 1 hr before glutamate challenge measured after 24 hrs by MTT assay; type: functional
Summary of the method: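 Cortical neurons from E15 ICR mouse embryos, matured 12 days, supplement-free neurobasal during assay. 1 h compound pretreatment (0.1% methanol final), then 20 μM glutamate, kept 24 h. MTT 1 mg/mL for 1 h at 37 °C, formazan dissolved in DMSO, absorbance 540 nm; percent protection from control and glutamate-only OD.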

Cortical neurone [7] = assay: Neuroprotective activity against kainate-induced neurotoxicity in ICR mouse cortical neurons preincubated for 1 hr before kainate challenge measured after 24 hrs by MTT assay; type: functional
Summary of the method: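 Mouse (ICR, gestation day 15) cortical neuron cultures used at day 12 in neurobasal medium lacking supplement. Compound in methanol (0.1% final) given 1 h ahead of 200 μM kainate; incubation 24 h more. Viability by MTT (1 mg/mL, 1 h), DMSO-solubilised formazan at 540 nm, scaled between kainate-alone and untreated control.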

Row | Activity [3] | Structure (SMILES) | Activity (Cortical neurone [1]) | Activity [2] | Activity (Cortical neurone [4]) | Activity [5] | Activity (Cortical neurone [6]) | Activity (Cortical neurone [7])
1 | Active | COc1ccc2c(c1)CN(c1ccc(OC)cc1CO)CN2C=O | inactive | inactive | Dose-dependent effect | inactive | Active | inactive
2 | Active | COc1ccc(N2CN(C=O)c3ccc(OC)cc3C2=O)c(CO)c1 | inactive | inactive | Dose-dependent effect | inactive | Active | inactive
3 | Active | COc1ccc(-n2cnc3ccc(OC)cc3c2=O)c(CO)c1 | inactive | inactive | Dose-dependent effect | inactive | Active | inactive
